Bioassay records deposited in PubChem BioAssay by Sanford-Burnham Center for Chemical Genomics.
Most compounds without a hit are left out; they make up all but 0.72% or so of the library.
hIAP inh: human IAP inhibition; P09923; purified IAP, CDP-Star luminescence, 30 min; inhibition, % at 10 µM; 330,000 compounds, 0.12% hits; AID 2544;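 active = inhibition reaching a set limit with compound at 10 µM in the primary screen, cut at about 35% in these data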;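 note: plate controls were DMSO wells with enzyme for no effect and no-enzyme buffer wells for full effect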
Target sequence (P09923 whole entry, looked up): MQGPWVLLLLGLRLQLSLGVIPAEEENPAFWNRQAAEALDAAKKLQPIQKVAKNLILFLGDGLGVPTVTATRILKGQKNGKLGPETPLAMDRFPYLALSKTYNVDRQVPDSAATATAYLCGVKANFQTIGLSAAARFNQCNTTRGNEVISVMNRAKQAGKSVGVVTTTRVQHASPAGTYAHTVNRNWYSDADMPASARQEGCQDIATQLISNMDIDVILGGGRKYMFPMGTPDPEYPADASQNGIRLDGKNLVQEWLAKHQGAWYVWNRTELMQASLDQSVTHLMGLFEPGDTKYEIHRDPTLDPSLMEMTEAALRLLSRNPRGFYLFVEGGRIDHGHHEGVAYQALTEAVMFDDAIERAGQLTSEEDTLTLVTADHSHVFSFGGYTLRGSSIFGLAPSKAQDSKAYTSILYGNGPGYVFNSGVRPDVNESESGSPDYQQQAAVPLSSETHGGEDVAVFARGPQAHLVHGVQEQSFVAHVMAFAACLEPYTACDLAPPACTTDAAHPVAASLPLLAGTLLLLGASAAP
hIAP act: increases human intestinal alkaline phosphatase activity; P09923; purified human IAP, CDP-Star luminescence, 30 min; stronger effect = higher value; 1 = vehicle-only enzyme, 0 = enzyme-free background; activation factor at 10 µM; 330,000 compounds, 0.16% hits; AID 2524;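 active = activation factor of the enzyme at least 2-fold when tested at 20 µM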
mIAP act: mouse IAP activation. muIAP, CDP-Star luminescence, 30 min; stronger effect = higher value; 1 = vehicle-only enzyme signal, 0 = enzyme-free wells. activation factor at 10 µM. 330,000 compounds, 0.24% hits;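 active = activation factor of at least 2 at 20 µM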
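System: Mouse IAP enzyme | Also added: CDP-Star substrate | Dosing: Compounds dispensed in DMSO | Schedule: 30 min enzyme-substrate-compound incubation at room temperature | Technique: Chemiluminescence readout | Control set: DMSO-only wells and no-enzyme negative control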
bIAP inhibitor: intestinal alkaline phosphatase (bovine) inhibition. purified bovine IAP, CDP-star luminescence, 30 min. 190,000 tested, under 10 active. AID 1019. inhibition, % at 20 µM;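 active = over 50% inhibition of intestinal alkaline phosphatase at 20 µM in the single-dose screen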
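Assay system – bovine IAP enzyme · Quantity – bovine IAP at 1/65,000,000 final dilution · Detection – CDP-star luminescence signal · Times – 30 min reaction at room temperature · Also added – CDP-star substrate at 30 µM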
mIAP inh: blocks mouse intestinal alkaline phosphatase. purified mouse IAP, CDP-Star luminescence, 30 min. inhibition, % at 10 µM. 330,000 compounds, 0.2% hits. AID 2806;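 active = inhibition of at least 40% at 10 µM in the primary screen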;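 note: plate controls were DMSO with enzyme for no effect and no enzyme wells for full effect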
bIAP activator: increases bovine intestinal alkaline phosphatase activity | purified bovine IAP, CDP-star luminescence, 30 min; stronger effect = higher value; fold of DMSO-control signal, blank-subtracted | AID 1016 | activation factor at 20 µM | 200,000 compounds, 0.17% hits;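 active = activation factor of 2 or more at 20 µM, a signal rise over negative controls twice the positive control's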
Numbers without * were called inactive; i = inactive; . = no result shown.

SMILES	hIAP inh	hIAP act	mIAP act	bIAP inhibitor	mIAP inh	bIAP activator
Cc1cc2nc(CCN(C(=S)NCC(C)C)C3CCCC3)[nH]c2cc1C	7	0.93	2.1*	-81	-113	1.8
FC(F)Oc1ccc(NC(=S)NCc2ccccc2)cc1Cl	-19	1.2	2.2*	19	-124	0.8
S=C(Nc1cccc(Cl)c1)NC1CC2CCCC(C1)N2C1CCCC1 (stereo unspecified)	-4	1	2.2*	-1	-120	1
Cn1c(=O)[nH]c(=O)c2c1nc(N1CCCCCC1)n2CCSc1nc2ccccc2o1	0	1	1.1	5	-11	0.9
Cc1ccc(NC(=O)COC(=O)c2ccc(Cl)cc2)cc1S(=O)(=O)N(C)C	7	0.93	1	-6	-3	1.1
CCOc1ccc(C(=O)N/N=C/c2ccccc2[N+](=O)[O-])cc1	-12	1.1	1.1	-101	-10	2*
COc1ccc(/C=C/C(=O)OCC(=O)NCc2ccccc2Cl)cc1OC	-21	1.2	1.1	.	-11	.
O=C(/C=C/c1ccco1)NC(=S)Nc1ccc(O)c(-c2nc3ccccc3s2)c1	-44	1.4	0.47	0	53*	1
Cc1ccc(N=Cc2c(O)c3ccccc3oc2=O)c(C)c1	14	0.86	0.54	.	46*	.
C#CCOCCOCCOCCNc1nc(N2CCN(C(=O)CCCCCCCCCCNC(=O)[C@@H](CCSC)n3cc(CCO)nn3)CC2)nc(N2CCN(C(=O)CCCCCCCCCCNC(=O)[C@H](CCSC)n3cc(CCO)nn3)CC2)n1	12	0.88	2.6*	.	-164	.
O=C(Nc1ccc(Cl)c(C(F)(F)F)c1)NC1CC2CCCC(C1)N2C1CC1 (stereo unspecified)	8	0.92	4.4*	.	-337	.
Oc1ccc(/C=N/NC(=S)Nc2cccnc2)cc1O	28	0.72	0.21	-18	79*	1.2
O=C(COC(=O)CCNS(=O)(=O)c1ccc(Cl)cc1)Nc1ccccc1OC(F)F	5	0.95	0.92	.	8	.
COc1cc([C@H]2c3[nH]c4ccccc4c3C[C@H]3C(=O)N4[C@@H](c5cc(OC)c(OC)c(OC)c5)c5[nH]c6ccccc6c5C[C@H]4C(=O)N23)cc(OC)c1OC	-9	1.1	3.8*	36	-276	0.6
CCc1ccc(C(=O)NNC(=O)c2n[nH]c(=O)c3ccccc23)cc1	-67	1.7	0.89	.	12	.
Cc1ccc(C(=O)N(C)CC(=O)Nc2cccc(F)c2)cc1S(=O)(=O)N1CCCCC1	14	0.86	1.1	.	-9	.
Cc1sc(/N=C/c2ccccc2O)c(C#N)c1C	.	.	.	.	.	0.4
COc1ccc(OC)c(C2CC(=O)N3CN(c4ccccc4)CSC3=C2C#N)c1 (stereo unspecified)	2	0.98	0.63	5	37	0.9
CC(NC(=S)NCCc1ccccc1)C(c1cccs1)N1CCN(Cc2ccccc2)CC1 (stereo unspecified)	-12	1.1	5.3*	.	-430	0.3
CC(=O)Nc1cccc(-c2csc(N)n2)c1	-16	1.2	1.1	6	-6	0.9
COC(=O)c1ccc(NC(=S)NCCc2ccccc2C)cc1	5	0.95	2*	5	-100	0.9
CCC(NC(=S)NCc1ccc(F)cc1)c1ccc(C(C)C)cc1 (stereo unspecified)	10	0.9	4.1*	.	-315	.
Cc1cccc(OCCC(=O)Nc2ccc(Cl)cc2F)c1	-10	1.1	0.94	.	6	.
COc1ccc(CNC[C@@H](CCCCN(C)Cc2ccc(OC)cc2)N2C[C@H](c3ccccc3)N(CCc3ccc(Cl)c(Cl)c3)C(=O)C2=O)cc1	2	0.98	1.1	i	-8	6.6*
C#CCOCCOCCOCCNc1nc(N2CCN(C(=O)CCCCCCCCCCNC(=O)[C@H](CCCCN)n3cc(C[C@@H](C)CC)nn3)CC2)nc(N2CCN(C(=O)CCCCCCCCCCNC(=O)[C@H](CCCN=C(N)N)n3cc(C[C@@H](C)CC)nn3)CC2)n1	-35	1.4	2	.	-100	.
CC(O)[C@H]1CNC(=O)C(=O)N1CC(C)(C)C (stereo partly specified)	5	0.95	1	.	-1	.
